Assay results from PubChem BioAssay AID504588 (Broad Institute, 2011).

test system: U2OS HRE-luciferase reporter, luminescence; test: activators of HIF pathway HRE-luciferase reporter, dose response, U2OS cells, luminescence, dry powder, set 10 (AID 504588)
Outline: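 Assay system: human U2OS osteosarcoma cells stably expressing 3×HRE-driven luciferase reporter. Input: 6,000 cells per well. Schedule: 24 h compound exposure at 37 °C, 5% CO2, 21% O2. Measured by: Steady-Glo luminescence. Compound dosing: 3-fold dilution series.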

Row | SMILES | AC40 [nM]
1 | CC(C)(C)c1ccc(CNc2nc(-c3ccccn3)nnc2-c2ccccc2)cc1 | 447
2 | c1ccc(-c2cccc(CNc3nc(-c4ccccn4)nnc3-c3ccccc3)c2)cc1 | 721
3 | CC(C)(C)CCNc1nc(-c2ccccn2)nnc1-c1ccccc1 | 940
4 | c1ccc(CCNc2nc(-c3ccccn3)nnc2-c2ccccc2)cc1 | 2520
5 | c1ccc(-c2ccc(CNc3nc(-c4ccccn4)nnc3-c3ccccc3)cc2)cc1 | 360
6 | Clc1cccc(CNc2nc(-c3ccccn3)nnc2-c2ccccc2)c1 | 1310
